Measurements taken from ChEMBL document CHEMBL2331219, “Synthesis and anti-Candida activity of novel 2-hydrazino-1,3-thiazole derivatives” (Bioorg Med Chem Lett, 2013).
Converted amounts (≈) assume the structure as drawn.

Columns and labels:
Candida parapsilosis [1] = experiment: Antifungal activity against anidulafungin-resistant Candida parapsilosis isolate 22019 assessed as growth inhibition after 24 to 48 hrs by CLSI microbroth dilution method; assay type: functional; settings: Lodderomyces parapsilosis
Procedure, shortened: (§1)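 Microbroth dilution per CLSI M27-A3. Isolates subcultured for purity, incubated at 35 °C; five colonies >1 mm suspended in saline, adjusted to 0.5 × 10³ to 2.5 × 10³ in RPMI 1640 buffered to pH 7.0 with 0.165 M MOPS. Compounds diluted in RPMI to final […]. Read visually after 24 h and 48 h at 35 °C; MIC judged by turbidity against drug-free growth control.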

Candida parapsilosis [2] = experiment: Antifungal activity against anidulafungin-resistant Candida parapsilosis ANF8 assessed as growth inhibition after 24 to 48 hrs by CLSI microbroth dilution method; assay type: functional; settings: Lodderomyces parapsilosis; procedure, shortened: as §1
Nakaseomyces glabratus [3] = experiment: Antifungal activity against fluconazole-resistant Candida glabrata isolate 6258 assessed as growth inhibition after 24 to 48 hrs by CLSI microbroth dilution method; assay type: functional; procedure, shortened: as §1
Nakaseomyces glabratus [4] = experiment: Antifungal activity against voriconazole-resistant Candida glabrata clinical isolate 730 assessed as growth inhibition after 24 to 48 hrs by CLSI microbroth dilution method; assay type: functional; procedure, shortened: as §1
Nakaseomyces glabratus [5] = experiment: Antifungal activity against voriconazole-resistant Candida glabrata clinical isolate 724 assessed as growth inhibition after 24 to 48 hrs by CLSI microbroth dilution method; assay type: functional; procedure, shortened: as §1
Candida albicans [6] = experiment: Antifungal activity against azole-resistant Candida albicans clinical isolate 7.O.A assessed as growth inhibition after 24 to 48 hrs by CLSI microbroth dilution method; assay type: functional; procedure, shortened: as §1
Candida albicans [7] = experiment: Antifungal activity against fluconazole-resistant Candida albicans clinical isolate 5.O.A assessed as growth inhibition after 24 to 48 hrs by CLSI microbroth dilution method; assay type: functional; procedure, shortened: as §1
Candida albicans [8] = experiment: Antifungal activity against caspofungin-resistant Candida albicans assessed as growth inhibition after 24 to 48 hrs by CLSI microbroth dilution method
[9] = Cytotoxicity against mouse NIH/3T3 cells assessed as cell viability at 62.5 ug/mL after 24 hrs by MTT assay relative to control; assay type: cell-based, NIH3T3; settings: read-out: Activity
Procedure, shortened: (§2)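 NIH/3T3 fibroblasts kept in DMEM with 10% fetal calf serum, penicillin/streptomycin, 37 °C, 5% CO2. Cells seeded at 2 × 10⁴ cells/mL, grown 24 h, then given compound (DMSO stock diluted in medium, final DMSO <0.1%) for 24 h. MTT at 0.5 mg/mL final added for 4 h, formazan dissolved in DMSO, absorbance read at 540 nm. Triplicate wells, mean ± SD, assay run twice.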

[10] = Cytotoxicity against mouse NIH/3T3 cells assessed as cell viability at 31.3 ug/mL after 24 hrs by MTT assay relative to control; assay type: cell-based, NIH3T3; settings: read-out: Activity; procedure, shortened: as §2
[11] = Cytotoxicity against mouse NIH/3T3 cells assessed as cell viability at 1 ug/mL after 24 hrs by MTT assay relative to control; assay type: cell-based, NIH3T3; settings: read-out: Activity; procedure, shortened: as §2
[12] = Cytotoxicity against mouse NIH/3T3 cells assessed as cell viability at 0.5 ug/mL after 24 hrs by MTT assay relative to control; assay type: cell-based, NIH3T3; settings: read-out: Activity; procedure, shortened: as §2

SMILES | MIC (Candida parapsilosis [1]) [µg/mL] | MIC (Candida parapsilosis [2]) [µg/mL] | MIC (Nakaseomyces glabratus [3]) [µg/mL] | MIC (Nakaseomyces glabratus [4]) [µg/mL] | MIC (Nakaseomyces glabratus [5]) [µg/mL] | MIC (Candida albicans [6]) [µg/mL] | MIC (Candida albicans [7]) [µg/mL] | MIC (Candida albicans [8]) [µg/mL] | viability at 24 h, 62.5 ug/mL [9] [%] | viability at 24 h, 31.3 ug/mL [10] [%] | viability at 24 h, 1 ug/mL [11] [%] | viability at 24 h, 0.5 ug/mL [12] [%]
COc1ccc(O)c(-c2csc(N/N=C/c3cc[nH]c3)n2)c1 | 16 (≈ 50.9 µM) | > 16 | > 16 | 16 (≈ 50.9 µM) | 8 (≈ 25.4 µM) | > 16 | 16 (≈ 50.9 µM) | 16 (≈ 50.9 µM) | – | – | – | –
COc1ccc(O)c(-c2csc(N/N=C/c3ccco3)n2)c1 | > 16 | > 16 | > 16 | > 16 | > 16 | > 16 | > 16 | > 16 | – | – | – | –
COc1ccc(O)c(-c2csc(N/N=C/c3cnc[nH]3)n2)c1 | > 16 | > 16 | > 16 | > 16 | > 16 | > 16 | > 16 | > 16 | – | – | – | –
COc1ccc(O)c(-c2csc(N/N=C/c3c(-c4ccccc4)nc4scc(C)n34)n2)c1 | > 16 | 4 (≈ 8.67 µM) | > 16 | 2 (≈ 4.33 µM) | > 16 | > 16 | > 16 | > 16 | 59.5 | 64.1 | 90 | 94.6
C/C(=N\Nc1nc([C@H](C)NC(=O)OCc2ccccc2)cs1)c1ccc2c(c1)CCC2 | > 16 | > 16 | > 16 | > 16 | > 16 | > 16 | > 16 | > 16 | – | – | – | –
C/C(=N\Nc1nc([C@H](Cc2ccccc2)NC(=O)OCc2ccccc2)cs1)c1ccc2c(c1)CCC2 | > 16 | > 16 | > 16 | > 16 | > 16 | > 16 | > 16 | > 16 | – | – | – | –
C/C(=N\Nc1nc([C@H](Cc2c[nH]c3ccccc23)NC(=O)OCc2ccccc2)cs1)c1ccc2c(c1)CCC2 | 8 (≈ 14.6 µM) | > 16 | > 16 | 8 (≈ 14.6 µM) | > 16 | > 16 | > 16 | > 16 | – | – | – | –
C[C@@H]1[C@H](O)[C@@H](C)/C=C/C=C/C=C/C=C/C=C/C=C/C=C/[C@H](O[C@@H]2O[C@H](C)[C@@H](O)[C@H](N)[C@@H]2O)C[C@@H]2O[C@](O)(C[C@@H](O)C[C@@H](O)[C@H](O)CC[C@@H](O)C[C@@H](O)CC(=O)O[C@H]1C)C[C@H](O)[C@H]2C(=O)O [AMPHOTERICIN B] | 1 (≈ 1.08 µM) | 0.5 (≈ 0.541 µM) | 1 (≈ 1.08 µM) | 1 (≈ 1.08 µM) | 0.5 (≈ 0.541 µM) | 0.5 (≈ 0.541 µM) | 0.5 (≈ 0.541 µM) | 0.5 (≈ 0.541 µM) | – | – | – | –
CC[C@H](C)C[C@H](C)CCCCCCCCC(=O)N[C@H]1C[C@@H](O)[C@@H](NCCN)NC(=O)[C@@H]2[C@@H](O)CCN2C(=O)[C@H]([C@H](O)CCN)NC(=O)[C@H]([C@H](O)[C@@H](O)c2ccc(O)cc2)NC(=O)[C@@H]2C[C@@H](O)CN2C(=O)[C@H]([C@@H](C)O)NC1=O [CASPOFUNGIN] | 0.5 (≈ 0.457 µM) | 8 (≈ 7.32 µM) | 2 (≈ 1.83 µM) | 2 (≈ 1.83 µM) | 0.5 (≈ 0.457 µM) | 0.25 (≈ 0.229 µM) | 0.5 (≈ 0.457 µM) | 0.5 (≈ 0.457 µM) | – | – | – | –
OC(Cn1cncn1)(Cn1cncn1)c1ccc(F)cc1F [FLUCONAZOLE] | 64 (≈ 209 µM) | 1 (≈ 3.27 µM) | 16 (≈ 52.2 µM) | 64 (≈ 209 µM) | 64 (≈ 209 µM) | > 64 | 32 (≈ 104 µM) | 0.125 (≈ 0.408 µM) | – | – | – | –
CCC(C)n1ncn(-c2ccc(N3CCN(c4ccc(OCC5COC(Cn6cncn6)(c6ccc(Cl)cc6Cl)O5)cc4)CC3)cc2)c1=O (stereo not given) [ITRACONAZOLE] | 0.5 (≈ 0.709 µM) | 0.03 (≈ 0.0425 µM) | 0.5 (≈ 0.709 µM) | 1 (≈ 1.42 µM) | 2 (≈ 2.83 µM) | > 16 | 0.5 (≈ 0.709 µM) | 0.03 (≈ 0.0425 µM) | – | – | – | –
C[C@@H](c1ncncc1F)[C@](O)(Cn1cncn1)c1ccc(F)cc1F [VORICONAZOLE] | 0.25 (≈ 0.716 µM) | 0.06 (≈ 0.172 µM) | 2 (≈ 5.73 µM) | 16 (≈ 45.8 µM) | 8 (≈ 22.9 µM) | > 16 | 0.25 (≈ 0.716 µM) | 0.25 (≈ 0.716 µM) | – | – | – | –
